Screening data deposited in PubChem by several laboratories.
Hits are enriched below; roughly 3.4% of the tested compounds scored in any of these assays.
CHT block – inhibitors of human choline transporter CHT. B-score at 10 µM. actives 0.86% (n = 310,000). High affinity choline transporter 1 (Homo sapiens), Q9GZV3. CHT-expressing cells, membrane potential dye, choline response; hits give low values;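 active = B-score over 3 SD under the library average, and starting fluorescence ratio not unusually high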;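 also: choline stimulus applied at its EC90 after an EC20 pre-addition; B-score computed on integrated fluorescence ratio after choline addition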
Target sequence (Q9GZV3 whole entry, looked up): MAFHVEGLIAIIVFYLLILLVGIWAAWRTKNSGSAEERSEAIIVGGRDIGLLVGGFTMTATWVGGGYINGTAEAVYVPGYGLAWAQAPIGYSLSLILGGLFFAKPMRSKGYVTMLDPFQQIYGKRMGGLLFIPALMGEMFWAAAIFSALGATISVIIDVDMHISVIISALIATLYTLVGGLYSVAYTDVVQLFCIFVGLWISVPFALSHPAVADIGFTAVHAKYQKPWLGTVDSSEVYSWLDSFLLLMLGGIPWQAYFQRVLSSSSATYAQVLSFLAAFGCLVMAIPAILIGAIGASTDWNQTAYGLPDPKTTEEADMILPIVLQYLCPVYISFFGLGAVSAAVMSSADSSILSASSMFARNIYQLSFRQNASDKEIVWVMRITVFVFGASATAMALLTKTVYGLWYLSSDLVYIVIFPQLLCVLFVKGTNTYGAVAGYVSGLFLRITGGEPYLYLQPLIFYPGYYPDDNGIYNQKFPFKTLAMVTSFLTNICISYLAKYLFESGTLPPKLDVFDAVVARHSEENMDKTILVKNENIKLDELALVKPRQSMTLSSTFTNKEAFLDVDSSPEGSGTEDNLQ
IMP-1 inh – IMP-1 metallo-beta-lactamase inhibitors, primary screen, biochemical, epi-absorbance readout, Pseudomonas aeruginosa enzyme; metallo-beta-lactamase IMP-1 (Pseudomonas aeruginosa); actives 0.45% (n = 290,000); purified IMP-1, nitrocefin hydrolysis, epi-absorbance fluorescence; inhibition, % at 5.6 µM; AID 1556, 2009;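 active = inhibition above the mean plus 3 SD of all compounds in the same screening run, cut at about 4.5% in these data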;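 also: 0% = IMP-1 with DMSO and 100% = DMSO wells lacking enzyme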
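assay system = purified recombinant IMP-1 metallo-beta-lactamase enzyme | schedule = 15 min preincubation plus 25 min reaction at 25 °C | signal = Epi-absorbance fluorescence, 480 nm excitation, 530 nm emission | read-out basis = percent inhibition from optical density relative to buffer-blank wells | controls = IMP-1 with DMSO as 0%, enzyme-free DMSO as 100%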
TMEM16A inh – TMEM16A chloride channel inhibitors, primary screen, cell-based, HTS | Anoctamin-1 (Mus musculus), Q8BHY3 | HEK293 TMEM16A/YFP iodide influx fluorescence, ionomycin | normalized B-score (activity score, 25-100; higher = stronger inhibition) at 10 µM | actives 1.2% (n = 310,000) | AID 588511, 2011;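 active = ratio plate-corrected score three or more library SD toward inhibition, starting fluorescence score within five deviations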;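 also: score derived from kinetic fluorescence span divided by baseline fluorescence per well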
CHT PAM – CHT positive allosteric modulators, primary screen, cell-based, membrane potential dye, choline EC20. High affinity choline transporter 1 (Homo sapiens), Q9GZV3. CHT-expressing cells; hits give high values; LV-AA mutant CHT in HEK293 cells. B-score at 10 µM. actives 0.49% (n = 310,000);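 active = initial fluorescence not abnormally high and integrated response B-score, plate-corrected, over 3 SD above library mean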
VIM-2 inh – VIM-2 metallo-beta-lactamase inhibitors, primary screen, biochemical, epi-absorbance readout, Pseudomonas aeruginosa enzyme; purified VIM-2, nitrocefin hydrolysis, epi-absorbance fluorescence; inhibition, % at 5.6 µM; actives 0.89% (n = 290,000); AID 1527, 2009;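 active = inhibition above the mean of all tested compounds plus 3 SD, cutoff set per screening run, cut at about 7.5% in these data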;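 also: red hydrolysis product quenches plate fluorescence so inhibitors raise well fluorescence; 0% = enzyme with DMSO and 100% = DMSO without enzyme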
TMEM16A act – TMEM16A chloride channel activators or potentiators, primary screen, cell-based, HTS. Anoctamin-1 (Mus musculus), Q8BHY3. B-score at 10 µM. actives 0.3% (n = 340,000). HEK293 TMEM16A/YFP-H148Q/I152L, iodide quench fluorescence; hits give low values;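 active = fluorescence-ratio B-score plate-corrected deviation score at least 3 library SD below zero, with starting fluorescence score within 5 deviations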;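 also: channel opened by trigger with iodide after compound preincubation; score built on the fluorescence ratio of max minus min over baseline; more negative score means more quench and so TMEM16A activation or potentiation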
CHT inh conf – CHT inhibitors, confirmation, cell-based, membrane potential dye, duplicate | shares compounds with CHT block | CHT-expressing cells, choline membrane potential dye; LV-to-AA substituted CHT, HEK293 cells | CHT activity remaining % of control (hits give low values), % at 10 µM | actives 70% (n = 2,400) | AID 493221, 2011;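 active = choline transporter activity left, mean of duplicates at 10 µM, below buffer-only control mean minus 3 SD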;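 also: depolarization triggered by choline at its EC90 following an EC20 pre-addition; 0% = hemicholinium-3 full block and 100% = buffer-only control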
HEK293 MPD ctr – membrane potential effects in parental HEK293, counter-screen for CHT inhibitor project, cell-based, membrane potential dye. actives 4% (n = 2,400). membrane potential ratio readout (active if shifted either direction beyond buffer ±3SD; no single direction) at 10 µM. shares compounds with CHT block. choline response; active = decrease or increase beyond buffer ±3SD;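 also: parental cells lack the transporter so any hit is non-specific; ratio is peak minus trough fluorescence over baseline after EC90 choline challenge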
* marks the source's active call; other numbers are inactive results.

What do the screens show for `O=C(NC1CCCCCCC1)c1ccc(S(=O)(=O)N2CCCC2)cc1`?
CHT block: -11*; IMP-1 inh: -2; TMEM16A inh: inactive; CHT PAM: inactive; VIM-2 inh: -2; TMEM16A act: inactive; CHT inh conf: 44%*; HEK293 MPD ctr: inactive

Results for CCOC(=O)Cc1csc(NS(=O)(=O)c2ccc3c4c(cccc24)C(=O)N3CC)n1 ?
CHT block: -5*; IMP-1 inh: -3; TMEM16A inh: inactive; CHT PAM: inactive; VIM-2 inh: 0; TMEM16A act: inactive; CHT inh conf: 46%*; HEK293 MPD ctr: inactive

Results for Cn1c(=O)c2c(nc(SCCN3CCOCC3)n2Cc2cccc3ccccc23)n(C)c1=O ?
CHT block: inactive; IMP-1 inh: -7; TMEM16A inh: inactive; CHT PAM: inactive; VIM-2 inh: -4; TMEM16A act: inactive

Results for Cc1cccc(N2CCN(C(=O)c3ccc(NS(=O)(=O)c4ccc5[nH]c(=O)[nH]c5c4)cc3)CC2)c1C ?
CHT block: -5.1*; IMP-1 inh: -2; TMEM16A inh: inactive; CHT PAM: inactive; VIM-2 inh: 0; TMEM16A act: inactive; CHT inh conf: inactive; HEK293 MPD ctr: inactive

Results for CC(=O)c1ccccc1C(=O)N1CCC(n2nccc2NC(=O)C2CC2)CC1 ?
CHT block: inactive; IMP-1 inh: -3; TMEM16A inh: inactive; CHT PAM: inactive; VIM-2 inh: -2; TMEM16A act: inactive

How did CSc1ccc(CN(C)C(=O)c2ccc(S(=O)(=O)Nc3c(C)n(C)n(-c4ccccc4)c3=O)cc2)cc1 do in these assays?
TMEM16A act: inactive

Results for COc1ccc(Nc2nc3ccccc3n2C)cc1 ?
CHT block: -6.5*; IMP-1 inh: -3; TMEM16A inh: inactive; CHT PAM: inactive; VIM-2 inh: -1; TMEM16A act: inactive; CHT inh conf: 53%*; HEK293 MPD ctr: inactive

How did CC(NC(=O)Cc1ccc(S(=O)(=O)N2CCOCC2)s1)c1ccc(Cl)c(Cl)c1 (configuration not stated) do in these assays?
CHT block: -7.1*; TMEM16A inh: inactive; CHT PAM: inactive; TMEM16A act: inactive; CHT inh conf: 57%*; HEK293 MPD ctr: inactive

How did Cc1nnc2ccc(N3CCC4(CC3)OCCO4)nn12 do in these assays?
CHT block: inactive; IMP-1 inh: -3; TMEM16A inh: inactive; CHT PAM: inactive; VIM-2 inh: -4; TMEM16A act: inactive

How did COc1cccc(-c2cc(CC3(O)CCN(CCCc4ccccc4)CC3)on2)c1 do in these assays?
CHT block: inactive; IMP-1 inh: -2; TMEM16A inh: inactive; CHT PAM: inactive; VIM-2 inh: -3; TMEM16A act: inactive

Results for CC(=O)OC1CC2(C)/C(=N\O)CCC2C2CCc3cc(O)ccc3C12 (configuration not stated) ?
CHT block: -11*; IMP-1 inh: -5; TMEM16A inh: inactive; CHT PAM: inactive; VIM-2 inh: -2; TMEM16A act: inactive; CHT inh conf: 3.2%*; HEK293 MPD ctr: inactive

Results for O=C(CN1C(=O)NC2NC(=O)NC21)NN=C1CCCC1 (configuration not stated) ?
CHT block: -20*; IMP-1 inh: -4; TMEM16A inh: inactive; CHT PAM: inactive; VIM-2 inh: -4; TMEM16A act: inactive; CHT inh conf: inactive; HEK293 MPD ctr: inactive

What do the screens show for `CCOC(=O)C1CCN(C(=O)Cc2c(F)cccc2Cl)CC1`?
CHT block: inactive; IMP-1 inh: -1; TMEM16A inh: inactive; CHT PAM: inactive; VIM-2 inh: -1; TMEM16A act: inactive

Results for COc1cc(CNc2ccc(N3CCCCC3)cc2)ccc1OCC(=O)NC(C)(C)C ?
CHT block: -9.9*; IMP-1 inh: -32; TMEM16A inh: inactive; CHT PAM: inactive; VIM-2 inh: 1; TMEM16A act: inactive; CHT inh conf: 47%*; HEK293 MPD ctr: inactive

How did COc1ccccc1N(CC(=O)NCCSCc1ccc(C)cc1)S(=O)(=O)c1ccccc1 do in these assays?
CHT block: inactive; IMP-1 inh: 0; TMEM16A inh: inactive; CHT PAM: inactive; VIM-2 inh: 1; TMEM16A act: inactive

What do the screens show for `CC(=O)Nc1ccc(NC(=O)C(C)OC(=O)c2ccc3c(c2)OCCO3)cc1` (configuration not stated)?
CHT block: inactive; IMP-1 inh: -4; TMEM16A inh: inactive; CHT PAM: inactive; VIM-2 inh: -2; TMEM16A act: inactive

How did CCOc1ccc(C(CC(=O)O)NC(=O)C2c3ccccc3Oc3ccccc32)cc1 (configuration not stated) do in these assays?
CHT block: inactive; IMP-1 inh: -4; TMEM16A inh: inactive; CHT PAM: inactive; VIM-2 inh: -1; TMEM16A act: inactive

How did COC(=O)CC/C(O)=C1\C(=O)CC(C)(C)CC1=NCCc1nc2ccccc2[nH]1 do in these assays?
CHT block: inactive; IMP-1 inh: -2; TMEM16A inh: inactive; CHT PAM: inactive; VIM-2 inh: -1; TMEM16A act: inactive

How did Cc1cc(C)n(CCNC(=O)CC2C(=O)NCCN2Cc2ccccc2C(F)(F)F)n1 (configuration not stated) do in these assays?
CHT block: -6.4*; IMP-1 inh: -1; TMEM16A inh: inactive; CHT PAM: inactive; VIM-2 inh: 1; TMEM16A act: inactive; CHT inh conf: inactive; HEK293 MPD ctr: inactive

How did CCCC(=O)Nc1cccc(NC(=O)c2ccc([N+](=O)[O-])cc2Cl)c1 do in these assays?
CHT block: -6.6*; IMP-1 inh: 1; TMEM16A inh: inactive; CHT PAM: inactive; VIM-2 inh: -2; TMEM16A act: inactive; CHT inh conf: 61%*; HEK293 MPD ctr: inactive

What do the screens show for `Cc1ccc(S(=O)(=O)Nc2cc(C(=O)NCCN(C)C)ccc2N2CCCCC2)cc1`?
CHT block: -15*; IMP-1 inh: -4; TMEM16A inh: inactive; CHT PAM: inactive; VIM-2 inh: 0; TMEM16A act: inactive; CHT inh conf: 19%*; HEK293 MPD ctr: 3.2*
